Source: PubChem (Broad Institute)
Hits are enriched below; roughly 2.9% of the tested compounds scored in any of these assays.
dFosB act: activators of delta FosB homodimer, primary screen, biochemical, fluorescence polarization, TAMRA-CDK5 oligo, single point | Protein FosB (Mus musculus), P13346 | purified delta FosB; percent of positive-control signal above neutral wells | activation, % at 25 µM | 340,000 tested, 0.99% active | AID 493131, 2011;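 active = mean activation above about 17%, with every replicate also reaching it, limit read from the data, passing the limit was not always enough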
Target sequence (P13346 whole entry, looked up): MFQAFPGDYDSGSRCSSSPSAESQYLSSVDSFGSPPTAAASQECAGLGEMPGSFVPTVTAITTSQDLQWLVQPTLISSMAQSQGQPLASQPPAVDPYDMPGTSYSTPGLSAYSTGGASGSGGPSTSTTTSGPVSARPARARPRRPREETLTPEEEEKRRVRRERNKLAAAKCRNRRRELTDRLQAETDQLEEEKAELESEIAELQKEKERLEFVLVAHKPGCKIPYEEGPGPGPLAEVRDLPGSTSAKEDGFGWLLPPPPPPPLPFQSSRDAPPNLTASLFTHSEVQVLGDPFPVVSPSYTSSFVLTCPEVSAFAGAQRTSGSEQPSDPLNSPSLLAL
Cneo AK release: Cryptococcus neoformans cell lysis inducers, primary screen, AK release luminescence, single concentration; C. neoformans lysis, adenylate kinase release luminescence, 4 h; normalised: neutral wells 0, clomiphene wells 100; lysis activity, % at 15 µM; 360,000 tested, 0.2% active; AID 651654, 2012;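 active = mean lysis activity across replicates of at least 80%, whatever share of replicates individually reach that level; inactive = mean lysis activity below 80%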
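read-out = cell lysis signal | test system = log-phase Cryptococcus neoformans yeast cells | input = cells at 5 × 10^6 per mL | medium = fresh YPD growth medium | signal = luminescent adenylate kinase detection reagent | timing = 4 h at 37 °C static, read 1 h later | dosing = single dose | controls = Clomiphene as positive lysis control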
PAX8 reporter: inhibitors of PAX8-driven TPO luciferase reporter, primary screen, RMG-I cells, single concentration. SteadyGlo, 24 h. inhibition, % at 12.6 µM. 360,000 tested, 1.2% active;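 active = mean replicate inhibition at least 60% with every replicate also reaching 60%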;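 also: luciferase light reporting Pax8 driven TPO promoter activity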
CDK5 p35 inh: inhibitors of human CDK5/p35 kinase, primary screen, biochemical, single concentration. inhibition, % at 10 µM. 330,000 tested, 0.01% active. AID 488839, 2010. Cyclin-dependent kinase 5 (Homo sapiens) + Cyclin-dependent kinase 5 activator 1 (Homo …. Recombinant CDK5/p35, ADP-Glo luminescence, 60 min;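 active = highest replicate inhibition of at least 50% and at least 75% of replicates reaching 50%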
INS-1E GSIS act: GLuc luminescence reporter in INS-1E cells, primary screen for activators of glucose-dependent secretion of insulin; INS-1E GLuc reporter insulin secretion, 2-3 h; activation, % at 16.6 µM; 370,000 tested, 0.61% active;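 active = lowest replicate activation of at least 40%, so every replicate reaches that level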
Env fusion inh: inhibitors of HIV-1 Env-driven cell-cell fusion, primary screen, HeLa-JRFL effector, CEM21 target cells, luciferase; inhibition, % at 12.3 µM; 360,000 tested, 1.1% active; AID 651610, 2012;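 active = mean replicate inhibition score of at least 50 and every replicate individually at or above 50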
Each line names hits and unclear results; the compound was inactive in the other large screens; ! = not active in a repeat; [ ] = remark or other dose.

CCC(C)Sc1nc2c(c(=O)[nH]c(=O)n2C)n1Cc1ccc(Cl)cc1 (stereo not given)	none (no result: PAX8 reporter, INS-1E GSIS act, Env fusion inh)
CN1c2ccc(-c3ccc(F)cc3)cc2[C@@H]2[C@@H](CCN2C(=O)C2CCOCC2)[C@@H]1CO	Cneo AK release 81.1 (no result: dFosB act, CDK5 p35 inh, Env fusion inh)
C[C@H]1CN([C@@H](C)CO)C(=O)c2cccc(NC(=O)Nc3ccccc3)c2O[C@@H]1CN(C)Cc1ccc(Cl)c(Cl)c1	Env fusion inh 62[16.7 µM] (no result: dFosB act, CDK5 p35 inh)
CC(C)NC(=O)N(C)C[C@@H]1OCCCC[C@H](C)Oc2ccc(NC(=O)c3ccccc3)cc2C(=O)N([C@H](C)CO)C[C@H]1C	Cneo AK release 90.9 (no result: dFosB act, CDK5 p35 inh)
CCOC(=O)C1CCN(C(=O)c2ccc3c(c2)C(=O)N(c2ccccc2C)C3=O)CC1	Env fusion inh 85 (no result: Cneo AK release)
O=C(Cc1ccccn1)NCC[C@H]1CC[C@H](NC(=O)Nc2ccc(C(F)(F)F)cc2)[C@H](CO)O1	PAX8 reporter 69 (no result: dFosB act, CDK5 p35 inh)
O=C(Nc1ccc(Cl)cc1)Nc1ccc(N2CCCC2)c(S(=O)(=O)Nc2ccccc2Cl)c1	PAX8 reporter 101 (no result: Cneo AK release)
CC(=O)c1sc(=S)n(-c2ccccc2)c1C	none (no result: INS-1E GSIS act)
O=C(C[C@H]1CC[C@H]2[C@@H](COC[C@H](O)CN2C(=O)Nc2cc(Cl)cc(Cl)c2)O1)NCC1CCCCC1	none (no result: dFosB act, CDK5 p35 inh, Env fusion inh)
CCCN1C[C@H](C)[C@H](OC)CN(C)C(=O)c2cc(NC(=O)Nc3cccc(OC)c3)ccc2OC[C@@H]1C	none (no result: dFosB act, Cneo AK release, PAX8 reporter, CDK5 p35 inh, Env fusion inh)
CC(C)NC(=O)N(C)C[C@H]1Oc2ncc(C#CC3CC3)cc2C(=O)N([C@@H](C)CO)C[C@H]1C	none (no result: dFosB act, CDK5 p35 inh)
O=C(CCCc1nc(-c2ccccc2)no1)Nc1cccnc1	none
Cc1ccn2c(Nc3ccccc3)c(-c3ccccn3)nc2c1	dFosB act 33.2, Env fusion inh 66.1
CC(C)CC[n+]1ccccc1/C=C/c1ccc(N(C)C)cc1	PAX8 reporter 82, Env fusion inh 61
O=C(CCl)NCc1cc(-c2ccc(Cl)cc2)no1	PAX8 reporter 64 (no result: Cneo AK release)
CS(=O)(=O)Nc1ccc2c(c1)[C@@H]1C[C@@H](CC(=O)NCCN3CCCCC3)O[C@@H](CO)[C@@H]1O2	none (no result: dFosB act, CDK5 p35 inh)
COc1ccccc1S(=O)(=O)N(C)C[C@H]1Oc2cc(C#CCC3CCCC3)ccc2S(=O)(=O)N([C@H](C)CO)C[C@H]1C	PAX8 reporter 84.1! (no result: dFosB act, CDK5 p35 inh)
Cc1ccc(S(=O)(=O)N(C)C[C@@H]2OCCCC[C@H](C)Oc3ccc(NS(=O)(=O)c4ccccc4)cc3C(=O)N([C@H](C)CO)C[C@@H]2C)cc1	PAX8 reporter 64.4 (no result: dFosB act, CDK5 p35 inh)
CCCC[C@H](CN(N=O)[C@@H](Cc1ccccc1)CN(C)N=O)N(CCc1ccccc1)N=O	Env fusion inh 88
CO[C@H]1CN(C)C(=O)c2cc(NC(=O)NC3CCCCC3)ccc2OC[C@@H](C)N(C(C)=O)C[C@@H]1C	none (no result: dFosB act, PAX8 reporter, CDK5 p35 inh, Env fusion inh)
Cc1ccc(NC(=O)CN(C)C(=O)COc2cccc3cccnc23)cc1	INS-1E GSIS act 40 (no result: Cneo AK release)
CS(=O)(=O)Nc1ccc2c(c1)[C@@H]1C[C@H](CC(=O)NCc3ccc(Cl)cc3)O[C@@H](CO)[C@@H]1O2	none (no result: dFosB act, CDK5 p35 inh)
CCOC(=O)C1=C2c3cc(OC)c(OC)cc3CC(C)(C)N2C(=O)C1=O	INS-1E GSIS act 45
C[C@H](CO)N1C[C@H](C)[C@H](CN(C)C(=O)Nc2ccc(C(F)(F)F)cc2)OCc2cn(nn2)CCCC1=O	none (no result: dFosB act, Cneo AK release, CDK5 p35 inh, Env fusion inh)
COc1ccc(-c2cn[nH]c2N)c(OC)c1	Env fusion inh 81 (no result: PAX8 reporter)
CCOc1cc(-c2cn(S(=O)(=O)c3cccc4nsnc34)nc2N)cc(OCC)c1OCC	Env fusion inh 65.9 (no result: PAX8 reporter)
C[C@H]1CCCCO[C@H](CN(C)S(=O)(=O)c2cccs2)[C@@H](C)CN([C@@H](C)CO)C(=O)c2cc(NC(=O)Cc3ccccc3)ccc2O1	none (no result: dFosB act, CDK5 p35 inh)
CS(=O)(=O)Nc1ccc2c(c1)[C@H]1C[C@H](CC(=O)N3CCc4ccccc4C3)O[C@H](CO)[C@H]1O2	Env fusion inh 62.6[16.7 µM] (no result: dFosB act, CDK5 p35 inh)
Cc1cccc(NC(=O)c2cc(S(=O)(=O)N3CCOCC3)cn2C)c1C	none
CN1C(=O)c2cc(NC(=O)C3CCCCC3)ccc2OC[C@@H]2O[C@@H](CC(=O)NCC3CCCCC3)CC[C@@H]21	none (no result: dFosB act, Cneo AK release, CDK5 p35 inh, Env fusion inh)
C[C@@H]1CCCCO[C@@H](CN(C)C(=O)Nc2ccc(F)cc2)[C@H](C)CN([C@@H](C)CO)C(=O)c2cc(NC(=O)Nc3ccc(C(F)(F)F)cc3)ccc2O1	PAX8 reporter 78.3 (no result: dFosB act, CDK5 p35 inh)
C[C@@H]1CN([C@@H](C)CO)C(=O)Cc2cc(NS(=O)(=O)c3ccc(F)cc3)ccc2O[C@@H]1CN(C)Cc1ccc2c(c1)OCO2	none (no result: dFosB act, CDK5 p35 inh)
COC(=O)[C@]1(Cc2ccccc2)N[C@H](CN(C)C(=O)Nc2ccc(F)cc2)[C@@H]2C(=O)N(Cc3ccccc3)C(=O)[C@@H]21	none
CCc1nnc(NC(=O)c2ccc(S(=O)(=O)N(CC)Cc3ccccc3)cc2)o1	Env fusion inh inconclusive (no result: PAX8 reporter, INS-1E GSIS act)
CC(=O)Nc1ccc2c(c1)C(=O)N(C)[C@H]1CC[C@@H](CC(=O)NCc3ccc4c(c3)OCO4)O[C@@H]1CO2	none (no result: dFosB act, CDK5 p35 inh)
O=C(C[C@@H]1C[C@H]2c3cc(NC(=O)c4ccc5c(c4)OCO5)ccc3O[C@H]2[C@@H](CO)O1)NC1CCCCC1	none (no result: dFosB act, CDK5 p35 inh)
Cc1ccc(NC(=O)c2cccc(C(F)(F)F)c2)cc1NC(=O)c1[nH]cnc1C(N)=O	none
N#C[C@H]1[C@@H](c2ccc(C#Cc3ccccc3F)cc2)[C@@H](CO)N1C(=O)C1CCCCC1	PAX8 reporter 82 (no result: dFosB act, CDK5 p35 inh)
C[C@@H]1CN([C@@H](C)CO)C(=O)Cc2cc(NC(=O)Nc3ccccc3)ccc2O[C@H]1CN(C)S(=O)(=O)c1cccs1	none (no result: dFosB act, CDK5 p35 inh)
COc1ccc(Nc2ccc(OC)cc2)cc1	none (no result: dFosB act, CDK5 p35 inh)
Cc1nc(C(Cl)(Cl)Cl)nc2[nH]ccc(=O)c12	INS-1E GSIS act 130, Env fusion inh inconclusive (no result: Cneo AK release)
C[C@@H]1CN([C@H](C)CO)C(=O)c2cc(NC(=O)C3CC3)ccc2O[C@H]1CN(C)S(C)(=O)=O	none (no result: dFosB act, CDK5 p35 inh)
